Assay outcomes: PubChem, Sanford-Burnham Center for Chemical Genomics
Only some compounds are listed: those with a hit (about 1.5% of all), similar ones and a draw of the others.
PPC-1+TRAIL kill = compounds killing PPC-1 cancer cells with TRAIL present (potentiator screen, no TRAIL-free arm) | 220,000 tested, 0.41% active | PPC-1 cells + TRAIL, ATPLite viability luminescence | cell killing (% activity), % at 4 µM or 5 µM;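 active = cell killing above 50% in the first pass at 4 µM, then a duplicate retest at 5 µM averaging 50% or more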
FLuc stim CS = firefly luciferase counter-screen for stimulation assays | ATPlite luciferase biochemical, luminescence, 10 min; 0 = ATP-free wells, 1 = DMSO control | P08659 | 200,000 tested, under 10 active | activation factor at 10 µM;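 active = luciferase activation factor, scaled between plate controls, of at least 2 with compound at 10 µM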
Target sequence (P08659 whole entry, looked up): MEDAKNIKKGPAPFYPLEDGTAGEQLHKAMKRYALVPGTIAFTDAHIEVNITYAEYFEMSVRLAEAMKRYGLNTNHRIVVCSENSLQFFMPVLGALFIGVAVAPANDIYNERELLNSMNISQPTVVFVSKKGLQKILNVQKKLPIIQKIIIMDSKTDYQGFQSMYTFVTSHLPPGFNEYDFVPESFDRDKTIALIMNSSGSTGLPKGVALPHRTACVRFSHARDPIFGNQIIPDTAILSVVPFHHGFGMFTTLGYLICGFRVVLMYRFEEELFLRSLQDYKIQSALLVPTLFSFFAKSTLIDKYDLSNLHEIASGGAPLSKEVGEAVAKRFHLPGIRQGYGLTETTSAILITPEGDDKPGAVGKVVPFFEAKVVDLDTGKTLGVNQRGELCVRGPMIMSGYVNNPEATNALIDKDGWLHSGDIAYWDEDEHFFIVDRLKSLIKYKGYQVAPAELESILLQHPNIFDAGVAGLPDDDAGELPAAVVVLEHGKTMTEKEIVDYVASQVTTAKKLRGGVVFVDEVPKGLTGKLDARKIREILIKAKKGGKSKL
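System: cell-free luciferase reagent; medium: PBS as buffer for the ATP substrate; doses: test compounds dosed from 2 mM stocks in 100% DMSO; incubation: 10 min, room temperature; measured by: luminescence from luciferase reaction; read-out: luciferase activation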
FLuc inhib CS = Photinus pyralis luciferase inhibition counter-screen; P08659; ATPLite firefly luciferase biochemical luminescence, 10 min; inhibition, % at 10 µM; 200,000 tested, 1.5% active; AID 1006;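 active = inhibition above about 50% when tested at 10 µM, limit read from the data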
TRAIL sens C8 = sensitizes caspase-8 expressing cells to TRAIL; NB7+C8 cells + TRAIL, ATPlite viability luminescence; AID 624354; inhibition (viability loss, TRAIL sensitization), % at 10 µM; 360,000 tested, 1% active;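 active = compounds causing at least 50% loss of cell viability in the single-dose screen, relative to plate controls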
Each line names hits and unclear results; the compound was inactive in the other large screens.

COc1ccc2[nH]cc(C(=O)CCl)c2c1	TRAIL sens C8 75 (no result: FLuc stim CS, FLuc inhib CS)
O=C(NNC(=O)c1cc2ccccc2o1)c1ccc(F)cc1	none (no result: PPC-1+TRAIL kill, FLuc stim CS, FLuc inhib CS)
Cc1ccc(Nc2c(-c3ccc(N4CCOCC4)cc3)nc3cnccn23)cc1	none (no result: FLuc stim CS, FLuc inhib CS)
CCOc1ccccc1NC(=O)CN(c1ccc(Cl)cc1)S(C)(=O)=O	none (no result: PPC-1+TRAIL kill, FLuc stim CS, FLuc inhib CS)
COc1cccc(N2CC(C(=O)Nc3nnc(SCC(=O)Nc4ccc(NC(C)=O)cc4)s3)CC2=O)c1 (configuration not stated)	none (no result: PPC-1+TRAIL kill, FLuc stim CS, FLuc inhib CS)
CCNC1=C(Cl)C(=O)c2ccccc2C1=O	none
Cc1ccccc1Nc1c(-c2ccc(N3CCOCC3)cc2)nc2cnccn12	TRAIL sens C8 47.8 (no result: FLuc stim CS, FLuc inhib CS)
CC1(C(=O)NS(=O)(=O)c2cccc(F)c2)CCN1C(=O)C1(c2ccc(Cl)cc2)CCC1 (configuration not stated)	none (no result: PPC-1+TRAIL kill, FLuc stim CS, FLuc inhib CS)
O=C(c1ccc2c(c1)OCCCO2)c1cccs1	none
O=C(Cn1ncc(Cl)c(Cl)c1=O)NCC1CCCCC1	TRAIL sens C8 95
COc1ccc(N(CC(=O)NC(C)(C)C)C(=O)CCC(=O)Nc2nccs2)c(OC)c1	none (no result: PPC-1+TRAIL kill, FLuc stim CS, FLuc inhib CS)
CN(C)c1ncnc2c1nnn2C1OC(CO)C(O)C1O (configuration not stated)	none (no result: PPC-1+TRAIL kill, FLuc stim CS, FLuc inhib CS)
CCCN1C(=O)/C(=C/c2ccc(C)s2)SC1=Nc1ccc(OC)cc1	none
COc1ccc(NC(=O)/C(C#N)=C/c2ccc(Br)o2)cc1	none
Cc1ccc(-c2nc(-c3ccccc3)no2)cc1	FLuc inhib CS 78
O=C1c2cc3c(cc2CCC1c1ccc2c(c1)OCO2)OCO3 (configuration not stated)	none (no result: PPC-1+TRAIL kill, FLuc stim CS, FLuc inhib CS)
COc1ccc(/C=C/c2nc3ccccc3n2Cc2ccccc2OC)cc1	FLuc inhib CS 88, TRAIL sens C8 78
CCOC(=O)c1[nH]c2ccc(C)cc2c1N	FLuc inhib CS 51
COCC(C)N=C1NN=C(c2cc(C)n(Cc3ccccc3Cl)c2C)CS1 (configuration not stated)	FLuc inhib CS 54.1
COc1ccc(-n2c(C)cc(/C=C3\C(=O)NN(c4ccccc4)C3=O)c2C)cc1	FLuc inhib CS 55
O=C(N/N=C\c1ccc2c(c1)OCO2)c1ccco1	FLuc inhib CS 75
Cc1ccc(-c2nc(-c3ccncc3)no2)cc1	none (no result: PPC-1+TRAIL kill, FLuc stim CS, FLuc inhib CS)
Cc1ccc(Nc2nc(CSc3nnc(-c4ccncc4)n3C)cs2)cc1	PPC-1+TRAIL kill 72, FLuc inhib CS 90, TRAIL sens C8 76
COc1ccccc1Cn1c(/C=C/c2ccccc2)nc2ccccc21	none
COc1ccc(-n2c(C)cc(C3=NNC(=NC4CC4)SC3)c2C)cc1	none
Cc1[nH]nc(Sc2ccccn2)c1[N+](=O)[O-]	none
COCCn1c(C)cc(C(=O)CSc2nnc(C)s2)c1C	FLuc inhib CS 70.5, TRAIL sens C8 49.6
Cc1noc(NS(=O)(=O)c2ccc(N/C=C\C(=O)c3cccs3)cc2)c1C	none
Cc1cccc(C(=O)N2CCCCCC2)c1	none
COCc1nnc(NC(=O)c2ccc(OC)cc2OC)s1	FLuc inhib CS 56.0
O=C(Cn1ncc(N2CCOCC2)c(Cl)c1=O)c1ccc(Cl)cc1	none
CC(=Nc1cccc(O)c1)c1sc2ccccc2c1O	FLuc inhib CS 53.4
CC1=CC(=O)O[C@@H]1[C@@]1(C)C[C@H]2OC(=O)C[C@H]3[C@@H](C)C(=O)C(O)=C1[C@@]23CO	none (no result: PPC-1+TRAIL kill, FLuc stim CS, FLuc inhib CS)
CCn1c(=S)sc2c(=O)n(CC(=O)Nc3cccc(OC)c3)c(C)nc21	none (no result: PPC-1+TRAIL kill, FLuc stim CS, FLuc inhib CS)
Cc1cc(NC(=O)c2cncc(Br)c2)ccc1NC(=O)c1cc2ccccc2o1	TRAIL sens C8 59.8 (no result: PPC-1+TRAIL kill, FLuc stim CS, FLuc inhib CS)
CCOC(=O)C1CCN(c2ccc(-c3cccs3)nn2)CC1	none (no result: PPC-1+TRAIL kill, FLuc stim CS, FLuc inhib CS)
O=C(CCn1cccn1)N1CCCC(Nc2ccc(F)c(F)c2)C1 (configuration not stated)	none (no result: PPC-1+TRAIL kill, FLuc stim CS, FLuc inhib CS)
COc1ccc(CCN2C(=O)N[C@@H](CCC(=O)O)C2=O)cc1	none (no result: PPC-1+TRAIL kill, FLuc stim CS, FLuc inhib CS)
Cn1c(N=Nc2ccc(N3CCOCC3)cc2)[n+](C)c2ccccc21	FLuc inhib CS 59.0
C=CCOn1c(C)c(C(C)=O)c2c3no[n+]([O-])c3ccc21	TRAIL sens C8 60
O=C(CN1C(=O)NC2(CCCC2)C1=O)Nc1ccc(C(F)(F)F)cc1	none (no result: PPC-1+TRAIL kill, FLuc stim CS, FLuc inhib CS)
O=C(N/N=C/c1ccc[nH]1)c1ccccc1O	FLuc inhib CS 62
O=C(NCCN1CCN(C(=O)c2ccc(F)cc2)CC1)c1ccc(F)cc1	none (no result: PPC-1+TRAIL kill, FLuc stim CS, FLuc inhib CS)
CSC(=Nc1ccccc1)N=C(SCc1ccccc1)N(C)C	TRAIL sens C8 90.9 (no result: PPC-1+TRAIL kill, FLuc stim CS, FLuc inhib CS)
COc1ccccc1/C=C/C1(C(=O)NC2CCCC2)CC(=O)N1c1ccc(C)cc1 (configuration not stated)	TRAIL sens C8 59.7
